Measured values from ChEMBL document CHEMBL3351588, “Design, synthesis and biological evaluation of N-alkyl or aryl substituted isoindigo derivatives as potential dual cyclin-dependent kinase 2 (CDK2)/glycogen synthase kinase 3β (GSK-3β) phosphorylation inhibitors” (Eur J Med Chem, 2014).

Columns and labels:
[1] = Cytotoxicity against human VEC cells after 48 hrs by SRB assay; format: cell-based
In short: (§1)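 Cells seeded at 5 × 10³ per well and allowed to attach for 12 h, then exposed to a range of drug concentrations in their own medium for 48 h. Fixed with ice-cold TCA for 1 h at 4 °C, washed, then stained with 0.4% SRB for 30 min at room temperature. IC50 is the mean of three independent experiments.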

[2] = Cytotoxicity against human HCT116 cells after 48 hrs by SRB assay; format: functional, cell-based; settings: HCT-116, 48 h; in short: as §1
L1210 = assay: Cytotoxicity against mouse L1210 cells after 48 hrs by SRB assay; format: functional, cell-based; settings: L1210, 48 h; in short: as §1
HeLa = assay: Cytotoxicity against human HeLa cells after 48 hrs by SRB assay; format: functional, cell-based; in short: as §1
A549 = assay: Cytotoxicity against human A549 cells after 48 hrs by SRB assay; format: functional, cell-based; settings: A549, 48 h; in short: as §1
K562 [3] = assay: Cytotoxicity against human K562 cells after 48 hrs by SRB assay; format: functional, cell-based; settings: K562, 48 h; in short: as §1
MGC-803 = assay: Cytotoxicity against human MGC803 cells after 48 hrs by SRB assay; format: functional, cell-based; settings: MGC-803, 48 h; in short: as §1
K562 [4] = assay: Induction of cell cycle arrest in human K562 cells assessed as accumulation at G2/M phase at 10 uM after 24 hrs by propidium iodide staining based flow cytometry (reference value: 18.96%); format: functional
K562 [5] = assay: Induction of cell cycle arrest in human K562 cells assessed as accumulation at G0/G1 phase at 10 uM after 24 hrs by propidium iodide staining based flow cytometry (reference value: 36.14%); format: functional
K562 [6] = assay: Induction of cell cycle arrest in human K562 cells assessed as accumulation at S phase at 10 uM after 24 hrs by propidium iodide staining based flow cytometry (reference value: 44.90%); format: functional

Structure (SMILES) | IC50 [1] [µM] | IC50 [2] [µM] | IC50 (L1210) [µM] | IC50 (HeLa) [µM] | IC50 (A549) [µM] | IC50 (K562 [3]) [µM] | IC50 (MGC-803) [µM] | Activity (K562 [4]) [%] | Activity (K562 [5]) [%] | Activity (K562 [6]) [%]
CC(C)N1C(=O)/C(=C2/C(=O)Nc3ccccc32)c2ccccc21 | > 200 | 149 | > 200 | > 200 | 183 | > 200 | 176 | – | – | –
O=C1Nc2ccccc2/C1=C1\C(=O)N(CCc2ccccc2)c2ccccc21 | 184 | 85.2 | 158 | > 200 | 85.4 | 17.1 | > 200 | – | – | –
CN1C(=O)/C(=C2/C(=O)Nc3ccccc32)c2ccccc21 [MEISOINDIGO] | 122 | 27 | 167 | 15.7 | 57.3 | 23.3 | 128 | 10.25 | 32.25 | 57.5
CC(=O)N1C(=O)/C(=C2/C(=O)N(C(C)=O)c3ccccc32)c2ccccc21 | > 200 | > 200 | > 200 | > 200 | > 200 | > 200 | > 200 | – | – | –
CCCCN1C(=O)/C(=C2/C(=O)Nc3ccccc32)c2ccccc21 | 58.1 | 34.2 | 75.4 | 80.7 | 30.2 | 114 | 87.9 | – | – | –
O=C1Nc2ccccc2/C1=C1\C(=O)N(c2ccc(F)cc2)c2ccccc21 | 93.5 | 40.1 | > 200 | > 200 | 22.6 | > 200 | 108 | – | – | –
CCN1C(=O)/C(=C2/C(=O)Nc3ccccc32)c2ccccc21 | 73 | 51 | 47.5 | 194 | 61 | > 200 | 67.2 | – | – | –
CC(C)CN1C(=O)/C(=C2/C(=O)Nc3ccccc32)c2ccccc21 | 97.4 | 62.2 | 73.8 | > 200 | 52.8 | 74.4 | > 200 | – | – | –
